From PubChem BioAssay
TRPC6 inhibitor – blocks the mouse TRPC6 cation channel; Q61143; HEK293-TRPC6, membrane potential dye, ACh-evoked depolarization; stronger effect = lower value; B-score at 10 µM; 1.1% of 310,000 active; AID 2553;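 active means B-score under library mean minus 3 SD, initial fluorescence not abnormally high, positive integrated signal ratio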;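 further: B-score derived from integrated fluorescence ratio over the kinetic read; more negative B-score means stronger inhibition of depolarization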
TRPC6 act – activates the mouse TRPC6 cation channel. B-score at 10 µM. HEK293-TRPC6 membrane potential dye fluorescence; stronger effect = higher value. 0.13% of 310,000 active;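 active means B-score of the integrated fluorescence ratio above library mean plus 3 SD, and starting fluorescence ratio within library mean plus 5 SD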;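 further: higher score means more depolarization so channel activation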
TRPC4 block – inhibitors of mouse TRPC4 channel | HEK293 TRPC4beta/mu-opioid, DAMGO-evoked Fluo4 calcium flux; stronger effect = lower value | Q9QUQ5 | B-score at 10 µM | 0.39% of 300,000 active;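 active means B-score over 3 SD under the library average, no early fluorescence shift, positive overall ratio signal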
Target sequence (Q9QUQ5 whole entry, looked up): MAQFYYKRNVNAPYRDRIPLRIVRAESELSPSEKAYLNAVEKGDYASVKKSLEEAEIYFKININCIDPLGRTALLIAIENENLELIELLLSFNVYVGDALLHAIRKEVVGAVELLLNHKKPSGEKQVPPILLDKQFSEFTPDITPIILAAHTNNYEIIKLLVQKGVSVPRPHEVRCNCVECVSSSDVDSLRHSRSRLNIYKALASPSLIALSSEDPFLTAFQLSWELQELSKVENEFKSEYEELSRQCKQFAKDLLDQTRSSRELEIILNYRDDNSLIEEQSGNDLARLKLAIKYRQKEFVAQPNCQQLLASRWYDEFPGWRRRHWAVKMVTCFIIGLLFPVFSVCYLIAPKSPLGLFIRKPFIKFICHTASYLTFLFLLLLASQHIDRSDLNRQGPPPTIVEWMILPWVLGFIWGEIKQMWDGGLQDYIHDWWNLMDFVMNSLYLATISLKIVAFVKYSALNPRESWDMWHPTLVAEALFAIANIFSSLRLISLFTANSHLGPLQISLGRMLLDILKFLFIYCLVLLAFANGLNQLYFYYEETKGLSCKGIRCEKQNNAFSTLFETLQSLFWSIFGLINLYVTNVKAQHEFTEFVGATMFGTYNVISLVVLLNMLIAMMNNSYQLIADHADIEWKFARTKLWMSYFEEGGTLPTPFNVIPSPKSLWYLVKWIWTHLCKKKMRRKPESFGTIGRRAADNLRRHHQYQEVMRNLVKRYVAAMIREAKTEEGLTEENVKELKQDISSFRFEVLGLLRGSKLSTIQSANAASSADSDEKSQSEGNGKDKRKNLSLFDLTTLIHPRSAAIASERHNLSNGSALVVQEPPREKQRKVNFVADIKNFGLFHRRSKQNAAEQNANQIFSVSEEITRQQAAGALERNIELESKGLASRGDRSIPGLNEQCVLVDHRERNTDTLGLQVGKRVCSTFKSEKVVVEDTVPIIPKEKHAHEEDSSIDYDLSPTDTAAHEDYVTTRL
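test system = HEK293 cells with stable TRPC4beta plus mu-opioid receptor expression | detection = Fluo4 Ca2+ flux fluorescence | read-out = integrated fluorescence ratio relative to baseline, converted to per-well B score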
Platelet DG rel – platelet dense granule release activity; human platelet-rich plasma, SFLLRN dense granule ATP release, luminescence; inhibition, %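 (compounds screened at 7.5 µM in platelet-rich plasma)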; 0.22% of 300,000 active; AID 1663;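 active means mean replicate score, as percent of positive control, at or above 50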
TRPC4 agonist – opens the mouse TRPC4 cation channel; HEK293 TRPC4beta/mu-opioid, Fluo4 calcium fluorescence; stronger effect = higher value; B-score at 10 µM; 0.49% of 310,000 active;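 active means B-score above 5 SD of library B-scores, and initial fluorescence ratio not above library mean plus 5 SD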;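 further: positive B-score marks a calcium rise read as TRPC4 activation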
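System – HEK293 cells stably co-expressing mouse TRPC4beta and mu-opioid receptor · Signal – Fluo4 calcium-sensitive dye fluorescence, kinetic, 1 Hz baseline · Benchmarks – buffer (low) and maximal DAMGO (high) · Read-out – B score of integrated fluorescence ratio per well · Incubation – dye loading 45 min room temperature, 110 s kinetic read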
TRPC4 PAM – allosteric potentiators of mouse TRPC4 channel; Q9QUQ5; 0.42% of 310,000 active; HEK293 TRPC4beta/mu-opioid, DAMGO EC20, Fluo-4 Ca2+ flux; stronger effect = higher value; B-score at 10 µM;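 active means B-score of calcium response area above 5 SD of library B-scores, with initial fluorescence ratio within 5 SD of library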;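 further: B-score of integrated fluorescence ratio over time as area under calcium response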
TRPC4 spec 2 – mouse TRPC4 off-target activity of TRPC6 inhibitors, second screen; inhibition, % at 10 µM; shares compounds with TRPC6 inhibitor; HEK293 TRPC4/MOR, membrane potential dye fluorescence; channel activated by saturating DAMGO dose; 42% of 920 active; AID 2776;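 active means compounds whose fluorescence signal differed from control wells by over 3 SD, either direction, in both duplicate plates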
TRPC4 spec – tests whether TRPC6 inhibitors also affect mouse TRPC4; HEK293 TRPC4/mu-opioid, membrane potential fluorescence; AID 2777; 61% of 920 active; shares compounds with TRPC6 inhibitor; activity change, negative = inhibition, % at 10 µM;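 active means rise or fall in signal beyond 3 SD of buffer-only wells in both replicate plates, either sign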;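 further: integrated kinetic ratio of fluorescence range over baseline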
HEK293 MPD ctr 2-1 – second check of TRPC6 inhibitor effects in parental HEK293 cells; shares compounds with TRPC6 inhibitor; parental HEK293 membrane potential dye fluorescence; maximal acetylcholine challenge after compound addition; signal change vs control, % at 10 µM; 31% of 920 active;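 active means membrane potential signal moving either way by over 3 SD of the maximum-effect control, in both duplicate plates, meaning non-specific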
HEK293 MPD ctr-1 – counter-screen for TRPC6 inhibitors: effect in parental HEK293 cells; shares compounds with TRPC6 inhibitor; parental HEK293 membrane potential dye fluorescence; membrane potential signal change, % at 10 µM; 60% of 920 active; AID 2780;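 active means membrane potential signal shifting up or down by more than 3 SD of buffer-only wells, on both duplicate plates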
HEK293 MPD ctr-2 – checks TRPC6 modulator effects in parental HEK293 cells; 51% of 2,400 active; AID 488924; membrane potential signal change, % at 10 µM; membrane potential dye fluorescence; shares compounds with TRPC6 inhibitor;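 active means membrane potential signal moves up or down beyond 5 SD from buffer-only wells, on both duplicate plates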
HEK293 MPD ctr 2-2 – second check of TRPC6 modulator effects in parental HEK293 cells. shares compounds with TRPC6 inhibitor. membrane potential dye fluorescence; after compound, maximal acetylcholine stimulation. inhibition, % at 10 µM. 14% of 2,400 active;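 active means membrane potential signal drops by more than 5 SD from the mean control signal, in both duplicate plates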;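 further: plate controls were acetylcholine ECmax control wells for no effect and buffer only wells for full effect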
TRPC4 ctr mod – tests whether TRPC6 modulators also affect mouse TRPC4; HEK293 TRPC4/mu-opioid, membrane potential fluorescence; 69% of 2,400 active; percent change from control (negative = decrease, positive = increase), % at 10 µM; shares compounds with TRPC6 inhibitor;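 active means membrane potential signal moved up or down beyond 5 SD of buffer control wells, in both duplicate plates, actives on both sides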;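 further: plate controls were assay buffer wells for no effect and DAMGO maximal-effect wells for full effect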
TRPC4/MOR inh 2 – second check of whether TRPC6 modulators also affect mouse TRPC4. shares compounds with TRPC6 inhibitor. HEK293 TRPC4/mu-opioid, membrane potential dye fluorescence; stimulated with maximal-effect DAMGO. inhibition, % at 10 µM. 55% of 2,400 active. AID 488928;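 active means drop in membrane potential signal beyond 5 SD of the control wells in both duplicate plates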;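 further: TRPC4 counter screen for TRPC6 hits run under conditions tuned for TRPC6 not TRPC4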
TRPC6 block conf – confirmation of mouse TRPC6 inhibitors; shares compounds with TRPC6 inhibitor; HEK293-TRPC6, membrane potential dye, ACh-evoked depolarization; inhibition, % at 10 µM; 43% of 3,300 active;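 active means fluorescence ratio falls more than 5 SD below the full-stimulation control mean, in both duplicate runs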;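 further: integrated fluorescence ratio of peak minus minimum over baseline after agonist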
TRPC6 act conf – mouse TRPC6 activator confirmation. 11% of 2,800 active. HEK293-TRPC6 membrane potential dye fluorescence, FDSS. activation, % at 10 µM. shares compounds with TRPC6 inhibitor;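 active means ratio signal rise beyond 5 SD above unstimulated control wells' mean, seen in both duplicate runs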;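 further: plate controls were buffer EC0 wells for no effect and acetylcholine ECmax response for full effect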
* hit, by the source's call; i = inactive; . = not tested or not shown; + = active, no number. Rows were chosen to be rich in hits. Some 2.5% of all compounds tested hit in one or more screens of this group.

SMILES	TRPC6 inhibitor	TRPC6 act	TRPC4 block	Platelet DG rel	TRPC4 agonist	TRPC4 PAM	HEK293 MPD ctr-2	HEK293 MPD ctr 2-2	TRPC4 ctr mod	TRPC4/MOR inh 2	TRPC6 block conf	TRPC6 act conf	others
Nc1c(C(=O)N2CCOCC2)oc2ccccc12	-5.4*	i	i	2	i	i	i	i	i	i	i	i
COC(=O)c1cccc(CSC(=S)N2CCCC2)c1	i	13*	i	11	i	i	i	i	i	i	.	130%*
CC[N+]1(C)CCC(=C2c3ccccc3CC(=O)c3sccc32)CC1 (stereo unspecified)	-14*	i	i	23	i	i	.	.	.	.	80%*	i	TRPC4 spec 2=i;TRPC4 spec=i;HEK293 MPD ctr 2-1=43%*;HEK293 MPD ctr-1=i
Cc1ccccc1Nc1nc(N)c2ccccc2n1	-6.8*	i	i	58*	i	i	.	.	.	.	70%*	i	TRPC4 spec 2=32%*;TRPC4 spec=-26%*;HEK293 MPD ctr 2-1=36%*;HEK293 MPD ctr-1=-330%*
CCOc1ccc(NC(=S)NCc2ccco2)cc1	i	i	i	0	i	i	.	.	.	.	.	.
CCOc1ccc(CCNC(=O)CCNC(=O)c2ccco2)cc1OCC	i	i	i	-2	i	i	.	.	.	.	.	.
CCN(C(=O)COC(=O)c1ccc(Br)o1)C1CCCCC1	i	i	i	-1	i	i	.	.	.	.	.	.
CC1(C)SC2c3ccccc3C(=O)N2[C@@H]1C(=O)NCCCN1CCOCC1 (stereo partly specified)	-5.1*	i	i	5	i	i	i	i	11%*	i	i	.
Cc1ccccc1-c1nc(-c2ccc(NC(=O)c3cccs3)cc2)no1	-7.1*	i	i	21	i	i	.	.	.	.	i	i	TRPC4 spec 2=i;TRPC4 spec=i;HEK293 MPD ctr 2-1=i;HEK293 MPD ctr-1=i
O=C(CN1CCN(c2ccc(F)cc2)CC1)Nc1ccc(S(=O)(=O)N2CCOCC2)cc1	i	i	i	-2	i	i	.	.	.	.	.	.
COc1ccccc1NC(=O)C(C)OC(=O)c1nc2nc(C)cc(C)n2n1 (stereo unspecified)	i	i	i	12	i	i	.	.	.	.	.	.
CNC(=O)c1cc2c(=O)n3cc(C)ccc3nc2n(C(C)C)c1=N	-7.5*	i	i	5	i	i	-157%*	111%*	-48%*	51%*	84%*	i
Cn1c(=O)n(Cc2ccco2)c(=N)c2c3c(sc21)CCC3	-7.1*	i	i	12	i	i	-184%*	i	-32%*	46%*	36%*	i
